Reference: ChEMBL document CHEMBL3526139, “Clinical pharmacokinetics, metabolism, and drug-drug interaction of carfilzomib” (Drug Metab Dispos, 2013)

How the values were obtained:
Cytochrome P450 2C19 = Cytochrome P450 2C19 (Homo sapiens, UniProt P33261); test: Drug metabolism in pooled human hepatocytes assessed as disapperance rate at 1 uM by LC-MS/MS analysis in presence of 10 uM CYP2C19 inhibitor (+)-N-3-benzylnirvanol; format: ADME, cell-based, Hepatocyte
In short: (§1)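 Pooled human hepatocytes in suspension (~0.5 x 10^6 viable cells/mL) were incubated with 1 µM carfilzomib at 37°C under 5% CO2, with or without isoform-selective CYP chemical inhibitors. Reactions were quenched with acetonitrile at 0, 15, 30, 60 and 120 min. Carfilzomib was quantified by non-validated LC-MS/MS after protein precipitation.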

CYP3A [1] = target: T1, CYP3A (Homo sapiens, UniProt P08684+P20815+P24462+Q9HB55); test: Inhibition of CYP3A in human liver microsomes assessed as substrate metabolite formation using midazolam as substrate preincubated with microsomes for 30 mins prior to substrate addition measured after 5 mins by LC-MS/MS analysis; format: ADME; details: probe midazolam
In short: (§2)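 HLM (16-donor pool) were preincubated 30 min with carfilzomib 0.01–10 µM before addition of midazolam or testosterone at about Km. Metabolite formation was measured by LC-MS/MS after 5 min, in duplicate, relative to 0.5% acetonitrile controls.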

Cytochrome P450 2D6 = Cytochrome P450 2D6 (Homo sapiens, UniProt P10635); test: Drug metabolism in pooled human hepatocytes assessed as disapperance rate at 1 uM by LC-MS/MS analysis in presence of 10 uM CYP2D6 inhibitor quinidine; format: ADME, cell-based, Hepatocyte; in short: as §1
Cytochrome P450 3A [2] = target: T2, Cytochrome P450 3A (Homo sapiens, UniProt P08684+P20815+Q9HB55+P24462); test: Decrease in CYP3A activity in human hepatocytes assessed as 6-betahydroxytestosterone formation using testosterone as substrate incubated for 3 days prior to substrate challenge for 30 mins by LC-MS/MS analysis; format: ADME, cell-based, Hepatocyte; details: 0.5 h
In short: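 Hepatocytes from 3 donors were plated on collagen I and cultured 2 days, then treated 3 days with carfilzomib (0.1–2.5 µM), 0.08% DMSO, rifampicin 20 µM or β-naphthoflavone 20 µM, renewed daily. Cells were then incubated in serum-free medium in triplicate with testosterone 200 µM (CYP3A, 30 min, 6β-hydroxytestosterone) or phenacetin 100 µM (CYP1A2, 60 min, acetaminophenol). Products were measured by LC-MS/MS and expressed relative to DMSO.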

Cytochrome P450 3A [3] = target: T2, Cytochrome P450 3A; test: Time-dependent inhibition of CYP3A in human liver microsomes assessed as midazolam 1'-hydroxylation using midazolam as substrate measured after 25-fold diution by LC-MS/MS analysis in presence of NADPH; format: ADME
In short: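 Pooled HLM (16 donors, mixed gender) preincubated in duplicate with carfilzomib 0, 0.5, 1, 3, 5 and 8 µM plus NADPH-generating system (1 mM NADP, 5 mM glucose-6-phosphate, 1 unit/mL G6PDH) for 0–30 min. Microsomal protein in preincubation: 2.5 mg/mL (testosterone) or 1.25 mg/mL (midazolam). Aliquots then diluted 25-fold into 50 mM potassium phosphate, 3 mM MgCl2, 1 mM EDTA, pH 7.4. Residual activity measured over 5 min with testosterone 200 µM or midazolam 40 µM plus NADPH-generating mixture, 37°C. KI and kinact derived.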

Plasma [4] = test: Drug metabolism in plasma of iv dosed human patient with relapsed and refractory hematological malignancies assessed as morpholino-hPhe metabolite formation administered on days 1, 2, 8, 9, 15 and 16 of 28-day cycle over 2 to 10 mins by LC-MS/MS analysis; format: ADME, organism-based; details: in vivo
Plasma [5] = test: Drug metabolism in plasma of human multiple myeloma patient assessed as morpholino-hPhe metabolite formation at 15 mg/m'2, iv administered as single dose measured within first 30 mins after end of drug infusion by LC-MS/MS analysis; format: ADME, organism-based; details: in vivo, 0.5 h
In short: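 Patients with multiple myeloma received a single 15 mg/m2 carfilzomib dose. Plasma was sampled pre-dose, at end of infusion, at 5, 15, 30 min and at 1, 1.5, 2, 4, 6, 24 h. Samples were protein-precipitated and analyzed by LC-MS/MS (metabolites 0.500–500 ng/mL) with deuterated internal standards.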

Cytochrome P450 3A [6] = target: T2, Cytochrome P450 3A; test: Time-dependent inhibition of CYP3A in human liver microsomes assessed as midazolam 1'-hydroxylation using midazolam as substrate by LC-MS/MS analysis in presence of NADPH; format: ADME
In short: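 HLM (1.25 mg/mL for midazolam) were preincubated in duplicate with carfilzomib 0, 0.5, 1, 3, 5, 8 µM plus an NADPH-generating system for 0–30 min. Mixtures were diluted 25-fold into pH 7.4 phosphate/MgCl2/EDTA buffer containing midazolam 40 µM and NADPH system for 5 min. Residual activity by LC-MS/MS gave KI and kinact.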

Hepatocyte = test: Cytotoxicity against human hepatocytes assessed as cell viability by MTT assay; format: cell-based
In short: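 MTT viability assay in cultured human hepatocytes from 3 donors after 3 days of carfilzomib exposure (0.1, 0.5, 2.5 µM) with daily medium and compound renewal. Solvent control was 0.08% DMSO.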

Cytochrome P450 3A [7] = target: T2, Cytochrome P450 3A; test: Time-dependent inhibition of CYP3A in human liver microsomes preincubated for 30 mins with carfilzomib by LC-MS/MS analysis; format: ADME; details: microsomes
In short: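 Pooled HLM (16 donors) given carfilzomib 0.01–10 µM in duplicate at 37°C with a 30-min preincubation before probe substrate was added. Substrate was set near Km (testosterone Km 100 µM; midazolam Km 3.8 µM). Protein was 0.1 mg/mL, or 0.05 mg/mL with midazolam. Metabolite formation was read by LC-MS/MS after 5 min and expressed relative to 0.5% acetonitrile controls to give IC50.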

Cytochrome P450 1A2 = target: T3, Cytochrome P450 1A2 (Homo sapiens, UniProt P05177); test: Drug metabolism in pooled human hepatocytes assessed as disapperance rate at 1 uM by LC-MS/MS analysis in presence of 30 uM CYP1A2 inhibitor furafylline; format: ADME, cell-based, Hepatocyte; in short: as §1
T3 sequence (P05177 whole entry): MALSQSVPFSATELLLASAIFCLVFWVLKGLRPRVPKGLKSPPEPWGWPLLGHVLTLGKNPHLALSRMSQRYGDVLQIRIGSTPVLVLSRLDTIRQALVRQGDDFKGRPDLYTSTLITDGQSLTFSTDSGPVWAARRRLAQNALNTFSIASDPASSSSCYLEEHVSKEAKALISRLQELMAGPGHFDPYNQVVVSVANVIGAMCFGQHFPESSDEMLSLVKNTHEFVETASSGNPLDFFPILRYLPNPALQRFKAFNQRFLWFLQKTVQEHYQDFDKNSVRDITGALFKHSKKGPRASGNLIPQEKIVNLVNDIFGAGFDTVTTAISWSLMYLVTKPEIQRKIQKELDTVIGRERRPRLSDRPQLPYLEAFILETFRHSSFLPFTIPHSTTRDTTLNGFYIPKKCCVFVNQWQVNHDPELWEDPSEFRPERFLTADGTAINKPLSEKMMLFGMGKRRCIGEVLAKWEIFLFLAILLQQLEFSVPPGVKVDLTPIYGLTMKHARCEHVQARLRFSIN

CYP3A [8] = target: T1, CYP3A; test: Inhibition of CYP3A in human liver microsomes assessed as substrate metabolite formation using testosterone as substrate preincubated with microsomes for 30 mins prior to substrate addition measured after 5 mins by LC-MS/MS analysis; format: ADME; details: probe testosterone; in short: as §2
Cytochrome P450 3A [9] = target: T2, Cytochrome P450 3A; test: Drug metabolism in pooled human hepatocytes assessed as disapperance rate at 1 uM by LC-MS/MS analysis in presence of 10 uM CYP3A inhibitor ketoconazole; format: ADME, cell-based, Hepatocyte; in short: as §1

Cytochrome P450 2D6, sequence (P10635 whole entry): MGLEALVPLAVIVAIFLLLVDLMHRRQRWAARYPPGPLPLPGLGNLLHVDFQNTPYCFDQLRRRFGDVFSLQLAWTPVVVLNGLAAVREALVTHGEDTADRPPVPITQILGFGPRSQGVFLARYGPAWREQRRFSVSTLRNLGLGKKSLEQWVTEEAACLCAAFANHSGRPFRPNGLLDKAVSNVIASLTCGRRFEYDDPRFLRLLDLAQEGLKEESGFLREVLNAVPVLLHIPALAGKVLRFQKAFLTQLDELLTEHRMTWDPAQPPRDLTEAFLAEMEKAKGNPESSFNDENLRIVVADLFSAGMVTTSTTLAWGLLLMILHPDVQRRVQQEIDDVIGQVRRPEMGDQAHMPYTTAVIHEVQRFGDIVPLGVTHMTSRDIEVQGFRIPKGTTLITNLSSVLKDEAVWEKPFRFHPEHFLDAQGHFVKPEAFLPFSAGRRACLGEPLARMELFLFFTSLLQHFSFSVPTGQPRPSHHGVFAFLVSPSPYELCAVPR
Cytochrome P450 2C19, sequence (P33261 whole entry, canonical isoform): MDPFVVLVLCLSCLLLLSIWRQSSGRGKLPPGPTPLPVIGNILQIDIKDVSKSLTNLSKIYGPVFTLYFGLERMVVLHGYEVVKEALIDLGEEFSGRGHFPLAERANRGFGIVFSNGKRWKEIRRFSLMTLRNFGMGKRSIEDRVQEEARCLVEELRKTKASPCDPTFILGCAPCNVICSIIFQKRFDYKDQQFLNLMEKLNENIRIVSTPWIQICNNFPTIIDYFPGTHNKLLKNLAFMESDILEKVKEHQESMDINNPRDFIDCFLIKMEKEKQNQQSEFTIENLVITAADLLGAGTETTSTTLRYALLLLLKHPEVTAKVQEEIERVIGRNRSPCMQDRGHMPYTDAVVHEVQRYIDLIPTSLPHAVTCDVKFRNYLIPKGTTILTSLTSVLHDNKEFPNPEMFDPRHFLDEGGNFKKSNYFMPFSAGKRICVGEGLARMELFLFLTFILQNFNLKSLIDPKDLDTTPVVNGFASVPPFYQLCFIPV

Drug metabolism (Cytochrome P450 2C19): 0.016 min⁻¹
IC50 at 5 min (CYP3A [1]): 490 nM
Drug metabolism (Cytochrome P450 2D6): 0.013 min⁻¹
inhibition (INH) (Cytochrome P450 3A [2]): Dose-dependent effect
inhibition (INH) (Cytochrome P450 3A [3]): Active
Drug metabolism (Plasma [4]): metabolite_detected
Drug metabolism (Plasma [5]): metabolite_detected
inhibition (INH) (Cytochrome P450 3A [6]): Active
inhibition (INH) (Cytochrome P450 3A [7]): Dose-dependent effect
Drug metabolism (Cytochrome P450 1A2): 0.016 min⁻¹
IC50 at 5 min (CYP3A [8]): > 970 nM
Drug metabolism (Cytochrome P450 3A [9]): 0.012 min⁻¹
SMILES: CC(C)C[C@H](NC(=O)[C@H](CCc1ccccc1)NC(=O)CN1CCOCC1)C(=O)N[C@@H](Cc1ccccc1)C(=O)N[C@@H](CC(C)C)C(=O)[C@@]1(C)CO1 [CARFILZOMIB]
Activity (Hepatocyte): Non-toxic
